Activity calls are given as the source filed them. The calls are words filed in the database; no cut-off is given here.
Assays:
[1] = biological target: T1, Beta-1,4-galactosyltransferase 1 (Bos taurus) (UniProt P08037); experiment: Ratio of Km for the compound to Km for UDP-Gal in bovine beta-1,4-GalT
T1 sequence (whole entry): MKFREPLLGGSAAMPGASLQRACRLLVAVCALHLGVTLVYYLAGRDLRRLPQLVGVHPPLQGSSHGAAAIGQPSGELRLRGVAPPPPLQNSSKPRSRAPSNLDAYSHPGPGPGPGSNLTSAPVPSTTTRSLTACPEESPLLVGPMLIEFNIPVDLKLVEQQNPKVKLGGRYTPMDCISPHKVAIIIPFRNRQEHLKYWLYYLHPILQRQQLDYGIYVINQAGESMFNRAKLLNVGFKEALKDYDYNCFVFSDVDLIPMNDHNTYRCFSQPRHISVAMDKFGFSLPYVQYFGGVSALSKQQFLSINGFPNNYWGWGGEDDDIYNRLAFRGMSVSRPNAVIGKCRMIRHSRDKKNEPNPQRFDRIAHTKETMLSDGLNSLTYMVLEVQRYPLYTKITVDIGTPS

[2] = Inhibition of Neisseria meningitidis alpha-1,4-GalT after 15 mins by Dixon plot analysis
Method in brief: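 Radiochemical transfer assay with DTT-activated N. meningitidis LgtC (0.010 ng): UDP-Gal 0.57 μM plus UDP-[3H]-Gal, Lacβ-O(CH2)8CO2Me 2 mM, DTT 1.7 mM, inhibitor 0–12.5 μM, in A/B buffer pH 7. Incubated 15 min at 37 °C, stopped with water.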

[3] = Inhibition of human GTB after 15 mins by Dixon plot analysis
Method in brief: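 Radiochemical assay on human GTB (0.049 ng): UDP-Gal 26 μM with UDP-[3H]-Gal, Fucα1,2Galβ-O(CH2)7CH3 acceptor 500 μM, inhibitor 0–62.5 μM, in A/B buffer pH 7. Incubated 15 min at 37 °C, then quenched with water.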

[4] = Binding affinity to Neisseria meningitidis alpha-1,4-GalT after 15 mins by competitive binding assay
[5] = biological target: N-acetyllactosaminide alpha-1,3-galactosyltransferase (Bos taurus, UniProt P14769); experiment: Inhibition of alpha-1,3-GalT in bovine after 15 mins by Dixon plot analysis
Method in brief: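 Bovine α-1,3-GalT (1.3 μg) in A/B buffer pH 7 with UDP-Gal 76 μM plus UDP-[3H]-Gal, Lacβ-O(CH2)8CO2Me 500 μM, and inhibitor 0–62.5 μM. Incubated 15 min at 37 °C, stopped with water; radiolabeled galactose transfer measured.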

[6] = Drug uptake in human HL60 cell golgi apparatus at 100 uM after 24 hrs by confocal fluorescence microscopy; type: ADME, cell-based; details: hl-60, 24 h
Method in brief: (§1)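 HL-60 cells were grown in RPMI 1640 with 16.7% (v/v) heat-inactivated FCS, L-glutamine and PenStrep. They were seeded at 10^6 cells/mL onto a glass coverslip and kept 24 h at 37 °C, 5% CO2 with the sodium-salt analogue at 100 μM. The coverslip was washed with medium to remove extracellular fluorophore. The compound's intrinsic blue fluorescence (λem 434 nm) was imaged by confocal microscopy at 364 nm.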

[7] = Drug uptake in human HL60 cell endoplasmic reticulum at 100 uM after 24 hrs by confocal fluorescence microscopy; type: ADME, cell-based; details: hl-60, 24 h; method in brief: as §1
Neisseria meningitidis [8] = experiment: Binding affinity to Neisseria meningitidis alpha-1,4-GalT by fluorescence quenching assay in presence of unlabeled UDP-Gal and UDP
Neisseria meningitidis [9] = experiment: Binding affinity to Neisseria meningitidis alpha-1,4-GalT after 10 mins by fluorescence quenching assay
Method in brief: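 Titration of the fluorescent donor analogue (200 nM final) with LgtC protein stock diluted 1/5 to 1/640 (eight dilutions) in A/B buffer (50 mM MOPS pH 7.0, 20 mM MnCl2, 1 mg/mL BSA). Emission read after 10 min at 37 °C (excitation 350 nm, emission 430 nm) and plotted against enzyme dilution. Run in triplicate.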

N-acetyllactosaminide alpha-1,3-galactosyltransferase, sequence (P14769 whole entry): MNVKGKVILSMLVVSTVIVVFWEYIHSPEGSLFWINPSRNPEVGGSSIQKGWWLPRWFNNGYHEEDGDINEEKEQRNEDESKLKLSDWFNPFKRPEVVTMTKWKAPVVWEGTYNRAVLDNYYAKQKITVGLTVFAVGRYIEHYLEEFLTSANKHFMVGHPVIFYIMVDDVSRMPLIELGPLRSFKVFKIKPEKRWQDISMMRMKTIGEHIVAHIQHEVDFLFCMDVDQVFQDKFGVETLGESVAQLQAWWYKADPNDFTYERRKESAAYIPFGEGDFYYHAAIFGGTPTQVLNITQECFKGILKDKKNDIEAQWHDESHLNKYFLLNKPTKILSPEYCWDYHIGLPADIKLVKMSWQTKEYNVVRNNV

SMILES | Ratio [1] | Ki [2] [µM] | Ki [3] [µM] | Ki [5] [µM] | other results
COc1ccc(-c2cn([C@@H]3O[C@H](COP(=O)(O)OP(=O)(O)O[C@H]4O[C@H](CO)[C@H](O)[C@H](O)[C@H]4O)[C@@H](O)[C@H]3O)c(=O)[nH]c2=O)cc1 | 3.3 |  |  |  | 
O=Cc1ccc(-c2cn([C@@H]3O[C@H](COP(=O)(O)OP(=O)(O)O[C@H]4O[C@H](CO)[C@H](O)[C@H](O)[C@H]4O)[C@@H](O)[C@H]3O)c(=O)[nH]c2=O)s1 [listing 1 of 2 here] |  | 0.45 | 2.4 |  | 
O=c1ccn([C@@H]2O[C@H](COP(=O)(O)OP(=O)(O)O)[C@@H](O)[C@H]2O)c(=O)[nH]1 [URIDINE_DIPHOSPHATE] |  |  |  |  | IC50 [4]: 46 µM
O=Cc1ccc(-c2cn([C@@H]3O[C@H](COP(=O)([O-])OP(=O)([O-])CC[C@H]4O[C@H](CO)[C@H](O)[C@H](O)[C@H]4O)[C@@H](O)[C@H]3O)c(=O)[nH]c2=O)s1.[Na+].[Na+] |  |  |  |  | Drug uptake [6]: Active; Drug uptake [7]: Active
O=Cc1ccc(-c2cn([C@@H]3O[C@H](COP(=O)(O)OP(=O)(O)CC[C@H]4O[C@H](CO)[C@H](O)[C@H](O)[C@H]4O)[C@@H](O)[C@H]3O)c(=O)[nH]c2=O)s1 [listing 1 of 2 here] |  | 1.7 | 3.8 | 18 | 
O=Cc1ccc(-c2cn([C@@H]3O[C@H](COP(=O)(O)OP(=O)(O)CC[C@H]4O[C@H](CO)[C@H](O)[C@H](O)[C@H]4O)[C@@H](O)[C@H]3O)c(=O)[nH]c2=O)s1 [listing 2 of 2 here] |  |  |  |  | Activity (Neisseria meningitidis [8]): inactive; Activity (Neisseria meningitidis [9]): Dose-dependent effect
O=Cc1ccc(-c2cn([C@@H]3O[C@H](COP(=O)([O-])OP(=O)([O-])O[C@H]4O[C@H](CO)[C@H](O)[C@H](O)[C@H]4O)[C@@H](O)[C@H]3O)c(=O)[nH]c2=O)s1.[Na+].[Na+] |  |  |  |  | Drug uptake [6]: Active; Drug uptake [7]: Active

Second part, led by results:

Ratio [1] | Ki [2] [µM] | Ki [3] [µM] | Ki [5] [µM] | SMILES | other results
6 | 6 | 48 | 76 | O=c1[nH]c(=O)n([C@@H]2O[C@H](COP(=O)(O)OP(=O)(O)O[C@H]3O[C@H](CO)[C@H](O)[C@H](O)[C@H]3O)[C@@H](O)[C@H]2O)cc1-c1ccccc1 | 
2 | 1.9 | 33 | 90 | O=c1[nH]c(=O)n([C@@H]2O[C@H](COP(=O)(O)OP(=O)(O)O[C@H]3O[C@H](CO)[C@H](O)[C@H](O)[C@H]3O)[C@@H](O)[C@H]2O)cc1-c1ccco1 | 
2 |  |  |  | O=Cc1ccc(-c2cn([C@@H]3O[C@H](COP(=O)(O)OP(=O)(O)O[C@H]4O[C@H](CO)[C@H](O)[C@H](O)[C@H]4O)[C@@H](O)[C@H]3O)c(=O)[nH]c2=O)s1 [listing 2 of 2 here] | 

From ChEMBL document CHEMBL2069297, “Inhibition of galactosyltransferases by a novel class of donor analogues” (J Med Chem, 2012)
